Measurements pooled from the literature.
Each line is one published result; the experiments were not run side by side.
Target: Cyclin-dependent kinase 11B (CDK11B, Homo sapiens, UniProt P21127)
Method: competition with immobilised ligand

| Structure (SMILES) | assay | setting | remaining binding [%] |
| --- | --- | --- | --- |
| COc1ncc2cc3ccccc3nc2c1C#N | cell-free assay | 5 µM | 100 |
| CC1CCCN1c1nccc(-c2cnn3ncccc23)n1 (stereo not drawn) | binding | 1 µM | 100 |
| CC(=O)N1CCC(c2ccc(C(=O)NC(=N)N)cc2C(F)(F)F)CC1 | cell-free assay | 1 µM | 100 |
| O=C(NCCCN1CCOCC1)c1ccc(Nc2nccc(-c3cc4ccccc4s3)n2)cc1 | binding | 1 µM | 57 |
| Cc1cnn2ncc(-c3ccnc(N(C)C)n3)c2c1 | binding | 1 µM | 95 |
| O=C(NCCCN1CCOCC1)c1ccc(Nc2ncc(Cl)c(-c3ccc(Cl)s3)n2)cc1 | binding | 1 µM | 33 |
| O=C(NC[C@@H]1[C@H]2CN(C(=O)OCc3cc(C(F)(F)F)cc(C(F)(F)F)c3)C[C@@H]12)c1ccc2[nH]nnc2c1 | cell-free assay | 1 µM | 100 |
| C[C@@H](c1ccc(-n2cnc3c(N)ncnc32)cc1)N1CCc2nn(C)c(Cc3ccccc3)c2C1=O | binding | 0.1 µM | 86 |
| CN(C)c1ncc(F)c(-c2cnn3ncccc23)n1 | binding | 1 µM | 100 |
| COc1cnc(Nc2cccc(S(N)(=O)=O)c2)nc1N1CCN(c2ccccc2)CC1 | binding | 1 µM | 99 |
| c1cncc(-c2cccc(Nc3nccc(NC4CCCCC4)n3)c2)c1 | binding | 10 µM | 80 |
| Cc1c(NC(=O)c2cc(C(N)=O)nc3cc(F)ccc23)c(C(F)(F)F)nn1Cc1ccc(C#N)cc1 | cell-free assay | 1 µM | 94 |
| N[C@H]1CCN(c2nccc(-c3cnn4ncccc34)n2)C1 | binding | 1 µM | 100 |
| CN(c1ccnc(CNc2nc(Nc3ccc4c(c3)CC(=O)N4)ncc2C(F)(F)F)n1)S(C)(=O)=O | cell-free assay | 1 µM | 91 |
| O=C(NCC1CCOCC1)c1n[nH]cc1NC(=O)c1c(F)cccc1F | binding | 1 µM | 96 |
| CN(C)C(=O)Cn1cc(-c2nc([C@@](C)(c3ccc(-c4cnc(N)nc4)cc3)C3CC3)no2)cn1 | cell-free assay | 1 µM | 79 |
| CN(C)c1nccc(-c2cnc3ncccn23)n1 | binding | 1 µM | 100 |
| O=C(c1ccc(Nc2ncc(Cl)c(-c3ccc(Cl)s3)n2)cc1)N1CCC(N2CCCC2)CC1 | binding | 1 µM | 46 |
| C[C@@H]1CCN(c2nccc(-c3cnn4ncccc34)n2)C1 | binding | 1 µM | 97 |
| CO[C@H]1CC[C@H](CNc2ccc(S(=O)(=O)NC(=O)c3ccc(N4CCN(CC5=C(c6ccc(Cl)cc6)CC(C)(C)CC5)CC4)cc3Oc3cnc4[nH]ccc4c3)cc2[N+](=O)[O-])CC1 | cell-free assay | 1 µM | 98 |
| CNC(=O)[C@@H]1CC[C@@H](n2c(-c3ccc4cnccc4c3)nc3ccc(C(=O)NCc4cccc(C(N)=O)c4)cc32)C1 | binding | 1 µM | 100 |
